The test system of series [1] is Nucleic Acid. Nature of the series: Ratio of drug level in hypothalamus to cerebellum in rat after 120 mins. It is filed as ADME, tissue-based. Conditions: in vivo, 2 h. The essentials: (§1)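 Rats, 3 per group, given ¹⁸F tracer (10–100 μCi, 0.2 ml sterile water with 1 mg/mL BSA) into the femoral vein under isoflurane. Brain regions, including hypothalamus, striatum and cerebellum, dissected, weighed and counted. % dose/g calculated against a 1% diluted aliquot of the dose. Region/cerebellum ratio is region %dose/g divided by cerebellum %dose/g. SD of the ratio propagated from both means and SDs.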

In series [2] the target is Sodium-dependent dopamine transporter (Homo sapiens, UniProt Q01959). Nature of the series: Displacement of [125I]N-(3'-iodopropen-2'yl)-2-beta-carbomethoxy-3-beta-(4-chlorophenyl)tropane from DAT expressed in LLCPK1 cells. It is filed as cell-based, LLC-PK1. The essentials:
(§2)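 Membrane homogenates from LLC-PK1 cells, each line overexpressing one transporter. Membranes (30–80 μg protein) in 50 mM Tris-HCl pH 7.4, 120 mM NaCl, 5 mM KCl, 0.1% BSA. Radioligands: 0.09 nM for SERT, 0.06 nM for DAT, 0.06 nM for NET. Competitor at 8–10 concentrations, 10⁻¹⁰ to 10⁻⁵ M. Incubated 1 hr at room temperature. Filtered on PEI-presoaked glass fiber and gamma counted. Ki from nonlinear regression, n = 3.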

For series [3], the target named is Sodium-dependent serotonin transporter (Homo sapiens, UniProt P31645). Nature of the series: Displacement of [125I]5-iodo-2-[[2,2-[(dimethylamino)methyl]phenyl]thio]benzyl alcohol from SERT expressed in LLCPK1 cells. The class given is cell-based, LLC-PK1. The gist of the method:
as §2

Series [4] deals with Sodium-dependent noradrenaline transporter (Homo sapiens, UniProt P23975). Nature of the series: Displacement of [125I]iodonisoxetine from NET expressed in LLCPK1 cells. The class given is cell-based, LLC-PK1. The gist of the method: as §2
Series [5] concerns Brain. Nature of the series: Biodistribution in iv dosed rat brain after 30 mins. It is filed as ADME, organism-based. The following applies: in vivo, 0.5 h. The essentials:
(§3)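 [18F]-labeled tracer was given to rats under isoflurane anesthesia: 0.2 ml sterile water with 1 mg/mL BSA and 10–100 μCi, into the femoral vein. Three rats per group. Animals were killed by cervical dislocation under anesthesia at the stated time. Organs were removed, weighed and counted. Uptake was calculated as percent dose against a 1% aliquot of the injected dose counted alongside.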

Series [6] concerns Brain. Nature of the series: Biodistribution in iv dosed rat brain after 120 mins. The class given is ADME, organism-based. Conditions: in vivo, 2 h. The gist of the method:
as §3

The subject of series [7] is Nucleic Acid. Nature of the series: Ratio of drug level in hypothalamus to cerebellum in rat after 30 mins. The following applies: in vivo, 0.5 h. It is filed as ADME, tissue-based. The essentials: as §1
A short description of series [8]: Partition coefficient, log P at pH 7.4. It is filed as physicochemical. Conditions: octanol/water.

The source of these data is ChEMBL document CHEMBL1138354, “2-(2'-((dimethylamino)methyl)-4'-(fluoroalkoxy)-phenylthio)benzenamine derivatives as serotonin transporter imaging agents” (J Med Chem, 2007).

Each structure is given as a SMILES string.

Sodium-dependent noradrenaline transporter, sequence (P23975 whole entry): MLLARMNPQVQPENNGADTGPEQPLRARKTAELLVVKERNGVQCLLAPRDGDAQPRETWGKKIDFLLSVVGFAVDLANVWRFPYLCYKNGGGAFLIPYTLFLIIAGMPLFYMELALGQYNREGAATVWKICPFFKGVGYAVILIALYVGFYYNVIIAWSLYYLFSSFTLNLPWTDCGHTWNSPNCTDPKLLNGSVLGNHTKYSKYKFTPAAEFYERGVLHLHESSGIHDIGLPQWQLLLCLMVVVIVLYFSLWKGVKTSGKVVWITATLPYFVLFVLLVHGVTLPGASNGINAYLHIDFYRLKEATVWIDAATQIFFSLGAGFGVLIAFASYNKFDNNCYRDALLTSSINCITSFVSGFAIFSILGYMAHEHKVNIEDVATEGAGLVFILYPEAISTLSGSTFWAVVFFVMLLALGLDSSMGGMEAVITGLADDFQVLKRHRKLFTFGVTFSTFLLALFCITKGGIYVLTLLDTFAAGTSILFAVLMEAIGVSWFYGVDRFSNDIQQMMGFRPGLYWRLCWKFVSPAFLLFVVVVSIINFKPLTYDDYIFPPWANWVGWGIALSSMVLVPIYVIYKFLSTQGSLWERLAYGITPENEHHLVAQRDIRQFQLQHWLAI
Sodium-dependent dopamine transporter, sequence (Q01959 whole entry): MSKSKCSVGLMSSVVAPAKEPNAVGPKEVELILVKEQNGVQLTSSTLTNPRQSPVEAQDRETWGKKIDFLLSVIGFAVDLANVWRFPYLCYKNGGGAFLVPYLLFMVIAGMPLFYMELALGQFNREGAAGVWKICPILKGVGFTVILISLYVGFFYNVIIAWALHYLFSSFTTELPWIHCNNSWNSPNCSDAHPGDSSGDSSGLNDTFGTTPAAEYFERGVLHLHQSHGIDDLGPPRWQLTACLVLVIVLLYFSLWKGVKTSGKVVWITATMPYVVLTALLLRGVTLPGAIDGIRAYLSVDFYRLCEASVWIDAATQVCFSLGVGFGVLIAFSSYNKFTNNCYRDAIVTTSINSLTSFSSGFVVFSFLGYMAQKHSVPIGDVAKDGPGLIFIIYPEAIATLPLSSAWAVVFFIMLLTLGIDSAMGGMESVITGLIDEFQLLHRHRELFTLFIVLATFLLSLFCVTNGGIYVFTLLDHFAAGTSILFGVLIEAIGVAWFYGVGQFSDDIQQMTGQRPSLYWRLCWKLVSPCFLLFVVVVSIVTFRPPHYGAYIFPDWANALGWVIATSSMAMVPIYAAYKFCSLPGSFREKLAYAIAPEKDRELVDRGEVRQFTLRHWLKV
Sodium-dependent serotonin transporter, sequence (P31645 whole entry): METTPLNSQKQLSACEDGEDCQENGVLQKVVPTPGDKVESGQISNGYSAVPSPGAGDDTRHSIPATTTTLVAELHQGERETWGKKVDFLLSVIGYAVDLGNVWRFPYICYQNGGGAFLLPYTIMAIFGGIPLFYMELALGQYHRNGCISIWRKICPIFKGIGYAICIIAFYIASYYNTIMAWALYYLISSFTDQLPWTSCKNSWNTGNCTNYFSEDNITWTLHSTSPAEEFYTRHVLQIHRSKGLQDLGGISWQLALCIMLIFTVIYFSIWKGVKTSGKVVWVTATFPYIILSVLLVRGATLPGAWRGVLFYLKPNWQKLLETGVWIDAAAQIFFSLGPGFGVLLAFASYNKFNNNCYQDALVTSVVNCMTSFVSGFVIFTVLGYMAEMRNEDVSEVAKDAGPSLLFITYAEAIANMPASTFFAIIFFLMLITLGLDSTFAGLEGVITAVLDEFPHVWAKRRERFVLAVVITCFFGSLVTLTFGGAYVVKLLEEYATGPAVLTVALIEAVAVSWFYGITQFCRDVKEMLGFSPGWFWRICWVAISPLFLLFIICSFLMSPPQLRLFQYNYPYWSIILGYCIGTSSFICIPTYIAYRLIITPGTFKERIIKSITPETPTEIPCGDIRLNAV

As for `CN(C)Cc1cc(OCCF)ccc1Sc1ccccc1N`, the Ratio is recorded as 7.83 in the series on Nucleic Acid [1] and 3.79 in the series with Nucleic Acid [7]. Besides, the Ki is 340 nM in series [2], 0.25 nM in series [3] and 7.5 nM in series [4]. In addition, the figures for the Drug uptake in the series with Brain [5] and in the series with Brain [6] were 1.85 %ID and 0.63 %ID, respectively.
`CN(C)Cc1cc(OCCF)ccc1Sc1ccc(F)cc1N`: the Ratio in the series with Nucleic Acid [1] was found to be 4.34; in the series on Nucleic Acid [7] it was 2.78. The results for the Ki in series [2], in series [3] and in series [4] were above 1000 nM, 0.1 nM and 37 nM, respectively. For the same compound, the Drug uptake amounted to 2.23 %ID with Brain [5] and 2.57 %ID in the series on Brain [6].
For `CN(C)Cc1cc(OCC[18F])ccc1Sc1ccc(Cl)cc1N`, the logD in series [8] came to 2.71.
For `CN(C)Cc1cc(OCCF)ccc1Sc1ccc(Cl)cc1N`, the Ratio worked out at 3.77 with Nucleic Acid [1] and 2.36 with Nucleic Acid [7]. Also, the Ki in series [2] was 847 nM; in series [3], 0.03 nM; in series [4] it was 97 nM. For the same compound, the Drug uptake turned out to be 1.72 %ID in the series on Brain [5] and 1.46 %ID in the series with Brain [6].
For the compound `CN(C)Cc1cc(OCCF)ccc1Sc1ccc(Br)cc1N`, the Ratio is recorded as 3.7 in the series with Nucleic Acid [1] and 2.04 in the series with Nucleic Acid [7]. For the same compound, the Ki was above 1000 nM in series [2], 0.05 nM in series [3] and 114 nM in series [4]. Further, the Drug uptake in the series on Brain [5] is recorded as 1.88 %ID; with Brain [6], 2.16 %ID.
As for `CN(C)Cc1cc(OCCCF)ccc1Sc1ccc(F)cc1N`, the Ratio in the series on Nucleic Acid [1] worked out at 4.36; in the series on Nucleic Acid [7] it was 2.66. Besides, the inhibitory constant (Ki) is above 1000 nM in series [2], 0.95 nM in series [3] and 95 nM in series [4]. The values for the Drug uptake with Brain [5] and in the series with Brain [6] were 1.43 %ID and 1.32 %ID, respectively.
In the case of `CN(C)Cc1cc(OCCCF)ccc1Sc1ccc(Br)cc1N`, the Ratio in the series with Nucleic Acid [1] was determined as 4.17; in the series with Nucleic Acid [7], 1.93. The Ki was above 1000 nM in series [2], 0.15 nM in series [3] and above 1000 nM in series [4]. The Drug uptake in the series on Brain [5] is on record as 1.12 %ID; in the series on Brain [6], 1.15 %ID.
Consider `CN(C)Cc1cc(OCC[18F])ccc1Sc1ccc(F)cc1N`, for which, in series [8], the logD came to 2.47.
`CN(C)Cc1cc(OCCC[18F])ccc1Sc1ccc(Br)cc1N` came in with a logD in series [8] of 3.3.
For `CN(C)Cc1cc(O)ccc1Sc1ccccc1N`, the Ki was 659 nM in series [2], 17 nM in series [3] and 33 nM in series [4].
Turning to `CN(C)Cc1cc(OCCO)ccc1Sc1ccc(F)cc1N`, the results for the Ki in series [2], in series [3] and in series [4] were above 1000 nM, 1.2 nM and 56 nM, respectively.
For `CN(C)Cc1cc(OCCCO)ccc1Sc1ccccc1N` the same measures were 443 nM, 1.3 nM and 7 nM.
In the case of `COc1ccc(Sc2ccccc2N)c(CN(C)C)c1`, the Ki came to 576 nM in series [2], 5 nM in series [3] and 14 nM in series [4].
Consider `CN(C)Cc1cc(OCCCF)ccc1Sc1ccccc1N`, for which the figures for the Ratio in the series with Nucleic Acid [1] and in the series on Nucleic Acid [7] were 7.67 and 3.5, respectively. For the same compound, the values for the Ki in series [2], in series [3] and in series [4] were 299 nM, 1.4 nM and 12 nM, respectively. Further, the Drug uptake with Brain [5] was determined as 1.23 %ID; with Brain [6] it was 0.59 %ID.
In turn, `CN(C)Cc1cc(OCCC[18F])ccc1Sc1ccc(F)cc1N` showed a logD in series [8] of 2.65.
For the compound `CN(C)Cc1cc(OCCO)ccc1Sc1ccccc1N`, the Ki in series [2] worked out at 351 nM; in series [3], 1.1 nM; in series [4], 11 nM.
The corresponding values for `CN(C)Cc1cc(OCCCO)ccc1Sc1ccc(Br)cc1N` are above 1000 nM, 0.21 nM and 279 nM.
With `CN(C)Cc1cc(OCCC[18F])ccc1Sc1ccccc1N`, in series [8], the logD was 2.54.
